According to ChEMBL document CHEMBL1148342, “Synthesis, X-ray crystal structures, stabilities, and in vitro cytotoxic activities of new heteroarylacrylonitriles” (J Med Chem, 2004):

Key:
[1] = system: 5637; assay: Cytotoxic activity against human 5637 cell line at 20 uM expressed as percent growth value; format: functional
Method in brief: (§1)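 Cells in RPMI-1640 with 10% FCS were seeded (1000 cells/well; KYSE-510 500, LCLC-103H 250), then exposed 24 h later for 96 h. Read-out was crystal violet staining of glutaraldehyde-fixed cells at OD 570 nm. Growth (%) = (OD treated − OD at drug addition)/(OD control − OD at drug addition) × 100.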

[2] = system: KYSE-70 cell line; assay: Cytotoxic activity against human KYSE-70 cell line at 20 uM expressed as percent growth value; format: functional; method in brief: as §1
[3] = system: SISO; assay: Cytotoxic activity against human SISO cell line at 20 uM; format: functional; method in brief: as §1
[4] = system: 5637; assay: Growth inhibition against human 5637 cell lines; format: functional, cell-based
Method in brief: (§2)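 Cells were grown in RPMI-1640 with 2 g/L NaHCO3 and 10% FCS at 37 °C in 5% CO2, seeded at 1000 cells/well, and dosed 24 h later at five geometric dilutions for 96 h of continuous exposure. Cells were then glutaraldehyde-fixed and stained with crystal violet, with OD read at 570 nm. IC50 was taken from the dose–response data.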

[5] = system: DAN-G; assay: Growth inhibition against human DAN-G cell lines; format: functional, cell-based; method in brief: as §2
[6] = system: KYSE-70 cell line; assay: Growth inhibition against human KYSE-70 cell lines; format: functional, cell-based; method in brief: as §2
[7] = system: MCF7; assay: Growth inhibition against human MCF-7 cell lines; format: functional, cell-based
Method in brief: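 MCF-7 was cultured in RPMI-1640 with 2 g/L NaHCO3, 10% FCS, 1 mM pyruvate, MEM salts and amino acids. Plating was 1000 cells/well, then after 24 h, 96 h of continuous exposure at five geometric dilutions. Crystal violet staining of glutaraldehyde-fixed cells was read at 570 nm, and IC50 was derived from the dose–response data.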

[8] = system: LCLC-103H cell line; assay: Growth inhibition against human LCLC-103H cell lines; format: functional, cell-based
Method in brief: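 LCLC-103H cells were grown in RPMI-1640 with 2 g/L NaHCO3 and 10% FCS (5% CO2, 37 °C) and plated at 250 cells/well. After 24 h, five geometric dilutions were applied continuously for 96 h. Fixation was with glutaraldehyde, followed by crystal violet staining and OD at 570 nm. IC50 came from the dose–response curves.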

[9] = system: RT-4; assay: Growth inhibition against human RT-4 cell lines; format: functional, cell-based; method in brief: as §2
[10] = system: SISO; assay: Growth inhibition against human SISO cell lines; format: functional, cell-based; method in brief: as §2
[11] = system: KYSE-510; assay: Cytotoxic activity against human KYSE-510 cell line at 20 uM expressed as percent growth value; format: functional; method in brief: as §1
[12] = system: LCLC-103H cell line; assay: Cytotoxic activity against human LCLC-103H cell line at 20 uM expressed as percent growth value; format: functional; method in brief: as §1
[13] = system: RT-112; assay: Growth inhibition against human RT-112 cell lines; format: functional, cell-based; method in brief: as §2
[14] = system: TERT-RPE1; assay: Compound was tested for growth inhibition against human h-TERTRPE1 cell lines; format: functional, cell-based
Method in brief: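 The noncancerous hTERT-immortalized epithelial line h-TERT-RPE1 was grown in DMEM/F-12 with 2 g/L NaHCO3 and 10% FCS (37 °C, 5% CO2) and seeded at 1000 cells/well. Substance was added 24 h later at five geometric dilutions for 96 h continuously. The read-out was crystal violet staining after glutaraldehyde fixation, OD 570 nm, with IC50 from dose–response.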

[15] = system: YAPC; assay: Compound was tested for growth inhibition against human YAPC cell lines; format: functional, cell-based; method in brief: as §2
[16] = system: KYSE-520 cell line; assay: Growth inhibition against human KYSE-520 cell lines; format: functional, cell-based; method in brief: as §2
[17] = system: KYSE-510 (human); assay: Growth inhibition against human KYSE-510 cell lines

Compound `COc1ccc(/C=C(\C#N)c2nc3ccccc3[nH]2)cc1` has an Activity [1] of 64.9, an Activity [2] of 75.8 and an Activity [3] of 72.1.
`N#C/C(=C\c1cccs1)c1nc2ccccc2[nH]1` showed an Activity [1] of 49.3, an IC50 ([4]; Homo sapiens) of 17800 nM and an IC50 ([5]; Homo sapiens, DAN-G) of 15000 nM. For the same compound, the IC50 ([6]; Homo sapiens, KYSE-70) was 8780 nM, the Activity [2] was 30.8 and the IC50 ([7]; Homo sapiens, MCF7) was 11200 nM. It also gave an IC50 ([8]; Homo sapiens, LCLC-103H) of 2500 nM, an IC50 ([9]; Homo sapiens, RT-4) of 14600 nM and an Activity [3] of 82.4. For the same compound, the IC50 ([10]; Homo sapiens, SISO) was 25900 nM.
Work on `N#C/C(=C\c1ccc([N+](=O)[O-])s1)c1n[nH]c(Cc2ccccc2)n1` yielded an IC50 ([4]; Homo sapiens) of 320 nM, an IC50 ([5]; Homo sapiens, DAN-G) of 500 nM and an Activity [11] of -21.3. It also gave an IC50 ([6]; Homo sapiens, KYSE-70) of 420 nM, an IC50 ([7]; Homo sapiens, MCF7) of 420 nM and an IC50 ([8]; Homo sapiens, LCLC-103H) of 310 nM. It also gave an Activity [12] of -8.4, an IC50 ([13]; Homo sapiens, RT-112) of 650 nM and an IC50 ([9]; Homo sapiens, RT-4) of 590 nM. The Activity [3] was -8.7, the IC50 ([10]; Homo sapiens, SISO) was 780 nM and the IC50 ([14]; Homo sapiens, RPE-1) was 510 nM. It also gave an IC50 ([15]; Homo sapiens, YAPC) of 360 nM, an IC50 ([16]; Homo sapiens, KYSE-520) of 290 nM and an IC50 ([17]; Homo sapiens, KYSE-510) of 530 nM.
With `N#C/C(=C\c1ccc([N+](=O)[O-])s1)c1nc2ccccc2[nH]1` the IC50 ([4]; Homo sapiens) was 150 nM, the IC50 ([5]; Homo sapiens, DAN-G) was 320 nM and the Activity [11] was 20.5. For the same compound, the IC50 ([6]; Homo sapiens, KYSE-70) was 160 nM, the IC50 ([7]; Homo sapiens, MCF7) was 160 nM and the IC50 ([8]; Homo sapiens, LCLC-103H) was 170 nM. It also gave an Activity [12] of -6.5, an IC50 ([13]; Homo sapiens, RT-112) of 360 nM and an IC50 ([9]; Homo sapiens, RT-4) of 270 nM. For the same compound, the Activity [3] was 18, the IC50 ([10]; Homo sapiens, SISO) was 310 nM and the IC50 ([14]; Homo sapiens, RPE-1) was 390 nM. It also gave an IC50 ([15]; Homo sapiens, YAPC) of 160 nM, an IC50 ([16]; Homo sapiens, KYSE-520) of 110 nM and an IC50 ([17]; Homo sapiens, KYSE-510) of 330 nM.
Compound `CN(C)c1ccc(/C=C(\C#N)c2nc3ccccc3[nH]2)cc1` has an Activity [1] of 61.1, an Activity [2] of 124.4 and an Activity [3] of 95.
`Cc1n[nH]c(/C(C#N)=C/c2ccc([N+](=O)[O-])o2)n1` showed an IC50 ([4]; Homo sapiens) of 540 nM, an IC50 ([5]; Homo sapiens, DAN-G) of 1000 nM and an Activity [11] of -21.3. The IC50 ([6]; Homo sapiens, KYSE-70) was 660 nM, the IC50 ([7]; Homo sapiens, MCF7) was 1470 nM and the IC50 ([8]; Homo sapiens, LCLC-103H) was 350 nM. It also gave an Activity [12] of -8.4, an IC50 ([13]; Homo sapiens, RT-112) of 1000 nM and an IC50 ([9]; Homo sapiens, RT-4) of 1480 nM. It also gave an Activity [3] of -8.7, an IC50 ([10]; Homo sapiens, SISO) of 270 nM and an IC50 ([14]; Homo sapiens, RPE-1) of 690 nM. For the same compound, the IC50 ([15]; Homo sapiens, YAPC) was 850 nM, the IC50 ([16]; Homo sapiens, KYSE-520) was 860 nM and the IC50 ([17]; Homo sapiens, KYSE-510) was 900 nM.
With CISPLATIN the IC50 [4] was 310 nM, the IC50 ([5]; dan-g) was 1390 nM and the IC50 ([6]; kyse-70) was 1490 nM. The IC50 ([7]; mcf7) was 740 nM, the IC50 ([8]; lclc-103h) was 1630 nM and the IC50 ([13]; rt-112) was 2140 nM. The IC50 ([9]; rt-4) was 3700 nM, the IC50 ([10]; siso) was 200 nM and the IC50 ([14]; tert-rpe1) was 3040 nM. The IC50 ([15]; yapc) was 6030 nM, the IC50 ([16]; kyse-520) was 5070 nM and the IC50 ([17]; kyse-510) was 880 nM.
`N#C/C(=C\c1csc([N+](=O)[O-])c1)c1nc2ccccc2[nH]1` gave an Activity [1] of 80, an IC50 ([4]; Homo sapiens) greater than 20000 nM and an IC50 ([5]; Homo sapiens, DAN-G) greater than 20000 nM. It also gave an IC50 ([8]; Homo sapiens, LCLC-103H) of 1420 nM, an Activity [12] of 8.6 and an IC50 ([9]; Homo sapiens, RT-4) greater than 20000 nM. The Activity [3] was 82.3, the IC50 ([10]; Homo sapiens, SISO) was greater than 20000 nM and the IC50 ([14]; Homo sapiens, RPE-1) was greater than 5000 nM.
In the case of `N#C/C(=C\c1ccc([N+](=O)[O-])o1)c1n[nH]c(-c2ccccc2)n1`, the IC50 ([4]; Homo sapiens) is reported as 1220 nM, the IC50 ([5]; Homo sapiens, DAN-G) is reported as 1520 nM and the Activity [11] is reported as -20.9. For the same compound, the IC50 ([6]; Homo sapiens, KYSE-70) was 1170 nM, the IC50 ([7]; Homo sapiens, MCF7) was 1620 nM and the IC50 ([8]; Homo sapiens, LCLC-103H) was 700 nM. For the same compound, the Activity [12] was -8.4, the IC50 ([13]; Homo sapiens, RT-112) was 1510 nM and the IC50 ([9]; Homo sapiens, RT-4) was 1850 nM. For the same compound, the Activity [3] was -7.9, the IC50 ([10]; Homo sapiens, SISO) was 1200 nM and the IC50 ([14]; Homo sapiens, RPE-1) was 1160 nM. The IC50 ([15]; Homo sapiens, YAPC) was 1400 nM, the IC50 ([16]; Homo sapiens, KYSE-520) was 1620 nM and the IC50 ([17]; Homo sapiens, KYSE-510) was 1350 nM.
Work on `N#C/C(=C\c1ccc(OC(F)(F)F)cc1)c1nc2ccccc2[nH]1` yielded an Activity [1] of 66, an Activity [2] of 96.7 and an Activity [3] of 71.7.
In the case of `Cc1n[nH]c(/C(C#N)=C/c2cccc([N+](=O)[O-])c2)n1`, the Activity [11] is reported as 94.1, the Activity [12] is reported as 68.8 and the Activity [3] is reported as 98.1.
Work on `N#C/C(=C\c1cccc([N+](=O)[O-])c1)c1n[nH]c(-c2ccccc2)n1` yielded an Activity [11] of 108, an Activity [12] of 56.4 and an Activity [3] of 85.5.
With `Cc1ccc(/C=C(\C#N)c2nc3ccccc3[nH]2)s1` the Activity [1] was 47.8, the IC50 ([4]; Homo sapiens) was 20000 nM and the IC50 ([5]; Homo sapiens, DAN-G) was greater than 20000 nM. It also gave an IC50 ([8]; Homo sapiens, LCLC-103H) of 2110 nM, an Activity [12] of 5.9 and an IC50 ([9]; Homo sapiens, RT-4) greater than 20000 nM. The Activity [3] was 64.5 and the IC50 ([10]; Homo sapiens, SISO) was greater than 20000 nM.
